Among the data in ChEMBL document CHEMBL1140074, “Aminoacyl-anthraquinone conjugates as telomerase inhibitors: synthesis, biophysical and biological evaluation” (J Med Chem, 2008) are ΔTm, EC50 and IC50 values, retold here.

The species named for experiment [1] is Homo sapiens. Kind of experiment: Binding affinity to human telomeric DNA sequence assessed as stabilization of G-quadruplex at 10 uM by thermal denaturation. Put shortly: (§1)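 Fluorescence melting in a LightCycler of 0.25 µM telomeric oligonucleotide HTS (5'-FAM, 3'-methyl red) in LiP buffer (10 mM LiOH, 50 mM KCl, pH 7.4 with H3PO4). Samples were denatured at 95 °C for 5 min, then cooled and reheated at 0.5 °C/min in 1 °C steps with 2 min equilibration per step. Excitation 488 nm, emission 520 nm. ΔTm was taken relative to ligand-free DNA.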

The species named for experiment [2] is Homo sapiens. Kind of experiment: Binding affinity to human telomeric DNA sequence assessed as stabilization of G-quadruplex at 1 uM by thermal denaturation. Put shortly:
as §1

Experiment [3] concerns the target DNA polymerase I, thermostable (Thermus aquaticus, UniProt P19821). Put plainly: Inhibition of Taq polymerase. In a few lines:
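PCR with 2.5 ng pBR322 template and primers Tup/Tdown (0.5 µM) amplifying plasmid bases 906-1064. Compounds tested from 20 nM to 40 µM. Run 25 cycles of 94 °C, 65 °C and 72 °C (30 s each). Products resolved on 2% agarose in TBE and stained with ethidium bromide.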

The target of experiment [4] is Telomerase reverse transcriptase (Homo sapiens, UniProt O14746). Kind of experiment: Inhibition of telomerase in human JR8 cells by TRAP assay. In kind it is cell-based. Put shortly:
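Telomerase source was a CHAPS lysate of exponentially growing JR8 cells (500 ng protein per reaction). Elongation 30 min at 30 °C, then 30 PCR cycles. Products run on 10% PAGE with phosphorimager read-out, in triplicate. Drug levels kept below those inhibiting Taq.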

The subject of experiment [5] is HeLa. Put plainly: Cytotoxicity against human HeLa cells expressing telomerase after 96 hrs by MTT assay. In kind it is functional, cell-based. Put shortly:
(§2)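 Cells grown in DMEM with 10% heat-inactivated FCS, penicillin/streptomycin, 37 °C, 5% CO2. Plated at 10000 cells/well and left overnight, then exposed to eight serial dilutions in triplicate for 96 h. MTT added to 0.8 mg/mL final for 2 h, formazan dissolved in DMSO, absorbance read at 540 nm. IC50 from sigmoidal dose-response fits.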
(In general: Formazan colour is commonly taken as a measure of viable cells.)

Experiment [6] can be described thus: Cytotoxicity against human 293T cells expressing telomerase after 96 hrs by MTT assay. The format is cell-based. The following applies: HEK-293T. Put shortly: as §2

SMILES strings stand for the structures. Bounds are passed on as bounds.

Chain of DNA polymerase I, thermostable (P19821 whole entry): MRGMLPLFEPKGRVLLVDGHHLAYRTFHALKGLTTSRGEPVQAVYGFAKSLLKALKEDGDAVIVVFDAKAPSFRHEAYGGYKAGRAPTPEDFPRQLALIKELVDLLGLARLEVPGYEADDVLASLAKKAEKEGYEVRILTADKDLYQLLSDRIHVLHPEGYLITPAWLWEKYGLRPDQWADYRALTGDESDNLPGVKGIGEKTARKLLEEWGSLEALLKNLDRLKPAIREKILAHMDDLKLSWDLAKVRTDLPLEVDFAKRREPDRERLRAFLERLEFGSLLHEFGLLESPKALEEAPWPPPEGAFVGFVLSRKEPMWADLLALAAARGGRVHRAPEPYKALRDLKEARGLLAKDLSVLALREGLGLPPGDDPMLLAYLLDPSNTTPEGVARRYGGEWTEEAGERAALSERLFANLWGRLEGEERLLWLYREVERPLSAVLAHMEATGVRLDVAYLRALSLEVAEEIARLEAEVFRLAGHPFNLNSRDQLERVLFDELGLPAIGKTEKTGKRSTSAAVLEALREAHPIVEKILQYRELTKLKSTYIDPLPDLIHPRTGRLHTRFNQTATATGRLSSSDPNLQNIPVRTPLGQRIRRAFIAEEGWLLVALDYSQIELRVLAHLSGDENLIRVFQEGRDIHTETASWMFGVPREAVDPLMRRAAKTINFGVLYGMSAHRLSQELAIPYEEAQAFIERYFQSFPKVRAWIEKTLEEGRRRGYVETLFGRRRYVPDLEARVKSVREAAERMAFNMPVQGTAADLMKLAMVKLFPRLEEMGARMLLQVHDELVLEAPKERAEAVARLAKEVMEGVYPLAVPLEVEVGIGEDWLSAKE
Chain of Telomerase reverse transcriptase (O14746 whole entry): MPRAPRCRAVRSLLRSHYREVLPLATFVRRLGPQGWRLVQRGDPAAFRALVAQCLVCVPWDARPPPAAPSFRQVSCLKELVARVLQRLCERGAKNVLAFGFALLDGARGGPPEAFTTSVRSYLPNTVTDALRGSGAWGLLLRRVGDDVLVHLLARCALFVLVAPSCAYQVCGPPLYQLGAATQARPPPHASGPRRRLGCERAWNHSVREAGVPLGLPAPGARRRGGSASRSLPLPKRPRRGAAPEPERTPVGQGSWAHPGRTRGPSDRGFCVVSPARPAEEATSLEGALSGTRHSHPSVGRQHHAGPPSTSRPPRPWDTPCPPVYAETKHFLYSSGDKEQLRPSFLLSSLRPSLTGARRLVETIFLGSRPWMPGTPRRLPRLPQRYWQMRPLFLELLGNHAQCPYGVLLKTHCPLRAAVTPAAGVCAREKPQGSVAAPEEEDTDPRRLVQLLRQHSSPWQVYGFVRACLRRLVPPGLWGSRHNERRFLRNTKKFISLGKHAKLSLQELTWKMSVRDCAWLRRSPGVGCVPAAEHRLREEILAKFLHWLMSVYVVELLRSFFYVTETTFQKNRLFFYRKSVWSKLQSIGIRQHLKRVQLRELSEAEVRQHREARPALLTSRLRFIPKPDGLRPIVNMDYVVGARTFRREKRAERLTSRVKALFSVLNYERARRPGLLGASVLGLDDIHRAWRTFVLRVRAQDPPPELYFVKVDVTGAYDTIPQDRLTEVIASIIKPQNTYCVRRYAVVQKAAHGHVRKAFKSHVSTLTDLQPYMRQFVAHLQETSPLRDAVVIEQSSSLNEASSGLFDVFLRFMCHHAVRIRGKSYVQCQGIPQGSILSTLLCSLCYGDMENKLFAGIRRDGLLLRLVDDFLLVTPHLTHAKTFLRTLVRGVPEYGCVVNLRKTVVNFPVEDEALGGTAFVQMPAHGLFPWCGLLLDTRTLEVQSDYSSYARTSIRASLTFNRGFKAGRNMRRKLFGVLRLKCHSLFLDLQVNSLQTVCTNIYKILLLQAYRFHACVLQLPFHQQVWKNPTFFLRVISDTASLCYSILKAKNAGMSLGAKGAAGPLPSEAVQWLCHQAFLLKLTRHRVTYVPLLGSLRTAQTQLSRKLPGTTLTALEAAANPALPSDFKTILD

A word on the ΔTm: it is the change in melting temperature against a reference sample. The term EC50 denotes the concentration that produces a half-maximal response. Lower therefore signals higher potency in that assay. As a reminder, the IC50 is the concentration that inhibits the measured activity by half. For the compound `NCCNC(=O)c1ccc2c(c1)C(=O)c1cc(C(=O)NCCN)ccc1C2=O`, the values for the thermal shift (ΔTm) in experiment [1] and in experiment [2] were 12.9 °C and 3.3 °C, respectively. The half-maximal effective concentration (EC50) in experiment [3] was greater than 40 µM; in experiment [4], 15 µM. Further, the IC50 in experiment [5] and in experiment [6] was 100 µM in each case.

In the case of `O=C(CNC(=O)[C@@H]1CCCN1)Nc1ccc2c(c1)C(=O)c1ccc(NC(=O)CNC(=O)[C@@H]3CCCN3)cc1C2=O`, the shift in melting temperature (ΔTm) turned out to be 15.6 °C in experiment [1] and 6.1 °C in experiment [2]. The values for the EC50 in experiment [3] and in experiment [4] were greater than 40 µM and 10 µM, respectively. The IC50 in experiment [5] is 33 µM; in experiment [6], greater than 100 µM.

On to `C[C@H](N)C(=O)NCC(=O)Nc1ccc2c(c1)C(=O)c1ccc(NC(=O)CNC(=O)[C@H](C)N)cc1C2=O`, for which the ΔTm in experiment [1] amounted to 9.2 °C; in experiment [2], 6.1 °C. Also, the EC50 in experiment [3] was greater than 40 µM; in experiment [4] it was 25 µM. For the same compound, the values for the IC50 in experiment [5] and in experiment [6] were 17 µM and 43 µM, respectively.

`N=C(N)NCCC[C@H](N)C(=O)NCCNC(=O)c1ccc2c(c1)C(=O)c1ccc(C(=O)NCCNC(=O)[C@@H](N)CCCNC(=N)N)cc1C2=O`: the thermal shift (ΔTm) in experiment [1] was 16.4 °C; in experiment [2] it was 5.2 °C. Also, the EC50 in experiment [3] was 10 µM; in experiment [4], 1.5 µM. The values for the IC50 in experiment [5] and in experiment [6] were 85 µM and greater than 100 µM, respectively.

For the compound `NCCC(=O)Nc1ccc2c(c1)C(=O)c1cc(NC(=O)CCN)ccc1C2=O`, the results for the ΔTm in experiment [1] and in experiment [2] were 23.4 °C and 11.3 °C, respectively. The concentration for a half-maximal effect (EC50) came out at 10 µM in experiment [3] and 1.2 µM in experiment [4]. Also, the figures for the IC50 in experiment [5] and in experiment [6] were 57 µM and 79 µM, respectively.

With `NCCCC[C@H](N)C(=O)NCCNC(=O)c1ccc2c(c1)C(=O)c1ccc(C(=O)NCCNC(=O)[C@@H](N)CCCCN)cc1C2=O`, the thermal shift (ΔTm) in experiment [1] stood at 15.9 °C; in experiment [2], 7.9 °C. The EC50 in experiment [3] turned out to be 10 µM; in experiment [4] it was 0.8 µM. Besides, the half-maximal inhibitory concentration (IC50) was 100 µM in experiment [5] and greater than 100 µM in experiment [6].

With `NCC(=O)NCC(=O)Nc1ccc2c(c1)C(=O)c1ccc(NC(=O)CNC(=O)CN)cc1C2=O`, the ΔTm in experiment [1] worked out at 8.6 °C; in experiment [2], 0.4 °C. Further, the concentration giving a half-maximal response (EC50) in experiment [3] was greater than 40 µM; in experiment [4], 5 µM. Moreover, the values for the IC50 in experiment [5] and in experiment [6] were 39 µM and greater than 100 µM, respectively.

Turning to `NCCCC[C@H](N)C(=O)NCCNC(=O)c1ccc2c(c1)C(=O)c1cc(C(=O)NCCNC(=O)[C@@H](N)CCCCN)ccc1C2=O`, the ΔTm in experiment [1] turned out to be 14.7 °C; in experiment [2], 5.2 °C. Also, the figures for the EC50 in experiment [3] and in experiment [4] were greater than 40 µM and 3 µM, respectively. Further, the concentration for half-maximal inhibition (IC50) is 84 µM in experiment [5] and greater than 100 µM in experiment [6].

For the compound `NCCCC[C@H](N)C(=O)NCC(=O)Nc1ccc2c(c1)C(=O)c1ccc(NC(=O)CNC(=O)[C@@H](N)CCCCN)cc1C2=O`, the values for the shift in melting temperature (ΔTm) in experiment [1] and in experiment [2] were greater than 17 °C and 12 °C, respectively. The EC50 in experiment [3] was 5 µM; in experiment [4], 0.8 µM. Besides, the figures for the IC50 in experiment [5] and in experiment [6] were 27 µM and 34 µM, respectively.

`NCCCC[C@H](N)C(=O)NCCC(=O)Nc1ccc2c(c1)C(=O)c1cc(NC(=O)CCNC(=O)[C@@H](N)CCCCN)ccc1C2=O`: the ΔTm worked out at 17 °C in experiment [1] and 3 °C in experiment [2]. For the same compound, the EC50 in experiment [3] worked out at 2.5 µM; in experiment [4] it was 1.5 µM. The IC50 in experiment [5] and in experiment [6] was greater than 100 µM in each case.

With `NCCC(=O)Nc1ccc2c(c1)C(=O)c1ccc(NC(=O)CCN)cc1C2=O`, the ΔTm was 18.1 °C in experiment [1] and 9.1 °C in experiment [2]. Also, the EC50 is greater than 40 µM in experiment [3] and 1.25 µM in experiment [4]. Further, the concentration for half-maximal inhibition (IC50) in experiment [5] and in experiment [6] was greater than 100 µM throughout.

Consider `C[C@H](N)C(=O)NCCC(=O)Nc1ccc2c(c1)C(=O)c1cc(NC(=O)CCNC(=O)[C@H](C)N)ccc1C2=O`, for which the values for the ΔTm in experiment [1] and in experiment [2] were 9 °C and 0.3 °C, respectively. For the same compound, the EC50 in experiment [3] is greater than 40 µM; in experiment [4], 15 µM. In addition, the values for the half-maximal inhibitory concentration (IC50) in experiment [5] and in experiment [6] were 64 µM and greater than 100 µM, respectively.
